According to ChEMBL document CHEMBL1123566, “Synthesis and cardiac electrophysiological activity of 2- and 3-[(substituted phenyl)alkyl]quinuclidines. Structure-activity relationships” (1987):

Experiments:
[1] = test system: Canis familiaris; test: Heart rate was determined by intraduodenal administration of two dosages of 30 mg/kg of compound in anesthetized dogs. Value was reported for experiment 1; format: functional, Canis lupus familiaris
In short: (§1)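 Anesthetized dogs; compound given intraduodenally, generally as two doses, the second a cumulative (high) dose. LV functional refractory period and conduction time measured 15, 30 and 45 min after dosing; heart rate and blood pressure measured during nonpacing intervals. Values are % change from control, given per individual animal. Active if FRP or CT prolonged by ≥12%.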

[2] = test system: Canis familiaris; test: Heart rate was determined by intraduodenal administration of two dosages of 30 mg/kg of compound in anesthetized dogs. Value was reported for experiment 2; format: functional, Canis lupus familiaris; in short: as §1
[3] = test system: Canis familiaris; test: Heart rate was determined by intraduodenal administration of two dosages of 30 mg/kg of compound in anesthetized dogs. Value was reported for experiment 3; format: functional, Canis lupus familiaris; in short: as §1
[4] = test system: Canis familiaris; test: Conduction time was determined by intraduodenal administration of 30 mg/kg (high dose) of compound in anesthetized dogs. Value was reported for experiment 1; format: functional, Canis lupus familiaris; in short: as §1
[5] = test system: Canis familiaris; test: Conduction time was determined by intraduodenal administration of 30 mg/kg (high dose) of compound in anesthetized dogs. Value was reported for experiment 2; format: functional, Canis lupus familiaris; in short: as §1
[6] = test system: Canis familiaris; test: Conduction time was determined by intraduodenal administration of 30 mg/kg (high dose) of compound in anesthetized dogs. Value was reported for experiment 3; format: functional, Canis lupus familiaris; in short: as §1
[7] = test system: Canis familiaris; test: Conduction time was determined by intraduodenal administration of 10 mg/kg (low dose) of compound in anesthetized dogs. Value was reported for experiment 1; format: functional, Canis lupus familiaris; in short: as §1
[8] = test system: Canis familiaris; test: Conduction time was determined by intraduodenal administration of 10 mg/kg (low dose) of compound in anesthetized dogs. Value was reported for experiment 2; format: functional, Canis lupus familiaris; in short: as §1
[9] = test system: Canis familiaris; test: Conduction time was determined by intraduodenal administration of 10 mg/kg (low dose) of compound in anesthetized dogs. Value was reported for experiment 3; format: functional, Canis lupus familiaris; in short: as §1
[10] = test system: Canis familiaris; test: Heart rate was determined by intraduodenal administration of two dosages of 10 mg/kg of compound in anesthetized dogs. Value was reported for experiment 1; format: functional, Canis lupus familiaris; in short: as §1
[11] = test system: Canis familiaris; test: Heart rate was determined by intraduodenal administration of two dosages of 10 mg/kg of compound in anesthetized dogs. Value was reported for experiment 2; format: functional, Canis lupus familiaris; in short: as §1
[12] = test system: Canis familiaris; test: Heart rate was determined by intraduodenal administration of two dosages of 10 mg/kg of compound in anesthetized dogs. Value was reported for experiment 3; format: functional, Canis lupus familiaris; in short: as §1
[13] = test system: Canis familiaris; test: Left ventricular refractory period was determined by intraduodenal administration of 10 mg/kg (low dose) of compound in anesthetized dogs. Value was reported for experiment 1; format: functional, Canis lupus familiaris, Cardiac ventricle
In short: (§2)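 Anesthetized dogs received two intraduodenal doses, the second cumulative (low dose/high dose). Left ventricular FRP and CT were measured 15, 30 and 45 min after dosing. Heart rate and mean blood pressure were taken during nonpacing intervals. Values are percent change from control. The vehicle was 5% dextrose in water/tragacanth. Activity was defined as ≥12% prolongation of FRP or CT.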

[14] = test system: Canis familiaris; test: Left ventricular refractory period was determined by intraduodenal administration of 10 mg/kg (low dose) of compound in anesthetized dogs. Value was reported for experiment 2; format: functional, Canis lupus familiaris, Cardiac ventricle; in short: as §2
[15] = test system: Canis familiaris; test: Left ventricular refractory period was determined by intraduodenal administration of 10 mg/kg (low dose) of compound in anesthetized dogs. Value was reported for experiment 3; format: functional, Canis lupus familiaris, Cardiac ventricle; in short: as §2
[16] = test system: Canis familiaris; test: Left ventricular refractory period was determined by intraduodenal administration of 30 mg/kg (high dose) of compound in anesthetized dogs. Value was reported for experiment 1; format: functional, Canis lupus familiaris, Cardiac ventricle; in short: as §2
[17] = test system: Canis familiaris; test: Left ventricular refractory period was determined by intraduodenal administration of 30 mg/kg (high dose) of compound in anesthetized dogs. Value was reported for experiment 2; format: functional, Canis lupus familiaris, Cardiac ventricle; in short: as §2
[18] = test system: Canis familiaris; test: Left ventricular refractory period was determined by intraduodenal administration of 30 mg/kg (high dose) of compound in anesthetized dogs. Value was reported for experiment 3; format: functional, Canis lupus familiaris, Cardiac ventricle; in short: as §2
[19] = test system: Canis familiaris; test: Mean arterial blood pressure was determined by intraduodenal administration of two dosages of 30 mg/kg of compound in anesthetized dogs. Value was reported for experiment 1; format: functional, Canis lupus familiaris; in short: as §2
[20] = test system: Canis familiaris; test: Mean arterial blood pressure was determined by intraduodenal administration of two dosages of 30 mg/kg of compound in anesthetized dogs. Value was reported for experiment 2; format: functional, Canis lupus familiaris; in short: as §2
[21] = test system: Canis familiaris; test: Mean arterial blood pressure was determined by intraduodenal administration of two dosages of 30 mg/kg of compound in anesthetized dogs. Value was reported for experiment 3; format: functional, Canis lupus familiaris
[22] = test system: Canis familiaris; test: Mean arterial blood pressure was determined by intraduodenal administration of two dosages of 10 mg/kg of compound in anesthetized dogs. Value was reported for experiment 1; format: functional, Canis lupus familiaris; in short: as §2
[23] = test system: Canis familiaris; test: Mean arterial blood pressure was determined by intraduodenal administration of two dosages of 10 mg/kg of compound in anesthetized dogs. Value was reported for experiment 2; format: functional, Canis lupus familiaris; in short: as §2
[24] = test system: Canis familiaris; test: Mean arterial blood pressure was determined by intraduodenal administration of two dosages of 10 mg/kg of compound in anesthetized dogs. Value was reported for experiment 3; format: functional, Canis lupus familiaris
[25] = organism: Canis familiaris; test: In vitro electrophysiological evaluation in canine cardiac ventricular muscle reported as maximum % change for conduction time(CT) at 0.1-10 uM concentration range; Minimal (<10% decrease or increase in CT).; format: functional, Canis lupus familiaris, Muscle tissue
In short: (§3)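 Canine right ventricle and papillary muscle strips in oxygenated Tyrode's solution, fitted with stimulating and recording electrodes. The extra-stimulus conduction-interval method was adapted for in vitro use. FRP and CT were read from a conduction-interval curve before and after various compound concentrations, and expressed as percent change from control. Compounds were taken from 10 mM deionized-water stock into Tyrode's. Each strip was used once as its own control.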

[26] = organism: Canis familiaris; test: In vitro electrophysiological evaluation in canine cardiac ventricular muscle reported as % change for the functional refractory period (FRP) at 10 uM at concentration range of 0.1-10 uM; set-up: species or system Canis lupus familiaris, Muscle tissue; in short: as §3
[27] = organism: Canis familiaris; test: In vitro electrophysiological evaluation in canine cardiac ventricular muscle reported as % change for conduction time(CT) at 10 uM at 0.1-10 uM concentration range; Minimal (<10% decrease or increase in CT).; format: functional, Canis lupus familiaris, Muscle tissue
[28] = organism: Canis familiaris; test: In vitro electrophysiological evaluation in canine cardiac ventricular muscle reported as maximum % change for functional refractory period (FRP) at 0.1-10 uM concentration range; concentration at which it occurred is 10 uM; set-up: species or system Canis lupus familiaris, Muscle tissue; in short: as §3
[29] = organism: Canis familiaris; test: In vitro electrophysiological evaluation in canine cardiac Purkinje fibres reported as percent change Vmax at 10 uM at concentration range of 0.1-10 uM; Minimal (<10% decrease or increase in V max).; format: functional; conditions: Canis lupus familiaris, Purkinje fiber
In short: (§4)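 Canine cardiac Purkinje fibres, intracellular microelectrode recording, paced at a basic cycle length of 1 s. APD95 and Vmax read simultaneously. Compound: 10 mM stock in deionized water, diluted into Tyrode's solution, tested over the stated concentration range. Each fibre used once as its own control. Result is % change from control, given at 10 µM or as the maximum with its concentration. M = <10% decrease or an increase in Vmax.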

[30] = organism: Canis familiaris; test: In vitro electrophysiological evaluation in canine cardiac Purkinje fibres reported as percent change Vmax at 10 uM at concentration range of 1-100 uM.; format: functional; conditions: Canis lupus familiaris, Purkinje fiber; in short: as §4
[31] = organism: Canis familiaris; test: In vitro electrophysiological evaluation in canine cardiac Purkinje fibres reported as percent change Vmax at 10 uM at concentration range of 1-100 uM; Minimal (<10% decrease or increase in V max).; format: functional; conditions: Canis lupus familiaris, Purkinje fiber; in short: as §4
[32] = organism: Canis familiaris; test: In vitro electrophysiological evaluation in canine cardiac Purkinje fibres reported as percent change Vmax at concentration range of 1-100 uM; conduction block; format: functional; conditions: Canis lupus familiaris; Purkinje fiber; in short: as §4
[33] = organism: Canis familiaris; test: In vitro electrophysiological evaluation in canine cardiac Purkinje fibres reported as percent change Vmax at concentration range of 0.1-10 uM; Minimal (<10% decrease or increase in V max).; format: functional; conditions: Canis lupus familiaris; Purkinje fiber; in short: as §4
[34] = organism: Canis familiaris; test: In vitro electrophysiological evaluation in canine cardiac Purkinje fibres reported as % change for action potential duration at a concentration of 10 uM; format: functional, Canis lupus familiaris, Purkinje fiber; in short: as §4
[35] = organism: Canis familiaris; test: In vitro electrophysiological activity in canine cardiac occurred is 100 uM; format: functional, Canis lupus familiaris, Heart
[36] = organism: Canis familiaris; test: In vitro electrophysiological activity in canine cardiac occurred is 10 uM; format: functional, Canis lupus familiaris, Heart

CC(=O)C(CC1C(=O)C2CCN1CC2)C(=O)c1ccc(Cl)cc1.Cl (stereo unspecified)
HR [1]: 2%
HR [2]: -28%
HR [3]: -22%
CT [4]: 9%
CT [5]: 7%
CT [6]: 13%
CT [7]: 3%
CT [8]: 0%
CT [9]: 8%
HR [10]: 1%
HR [11]: -14%
HR [12]: -15%
LV FRP [13]: 4%
LV FRP [14]: 11%
LV FRP [15]: 11%
LV FRP [16]: 1%
LV FRP [17]: 18%
LV FRP [18]: 15%
Mean blood pressure [19]: -6%
Mean blood pressure [20]: -16%
Mean blood pressure [21]: 7%
Mean blood pressure [22]: -5%
Mean blood pressure [23]: -4%
Mean blood pressure [24]: 7%
CT [25]: <10%
FRP [26]: 24%
CT [27]: <10%
FRP [28]: 24%
Vmax [29]: < 10%
Vmax [30]: -10%
Vmax [31]: < 10%
Vmax [32]: 100%
Vmax [33]: < 10%
APD95 [34]: 23%
APD95 [35]: -16%
APD95 [36]: 23%
